Laboratory results from ChEMBL document CHEMBL4376807, “Hydroxamic Acid Derivatives of β-Carboline/Hydroxycinnamic Acid Hybrids Inducing Apoptosis and Autophagy through the PI3K/Akt/mTOR Pathways” (J Nat Prod, 2019).
Activity calls are given as the source filed them. The calls are words filed in the database; no cut-off is given here.

Experiments:
Histone deacetylase 8 = molecular target: T1, Histone deacetylase 8 (Homo sapiens, UniProt Q9BY41); experiment: Inhibition of human HDAC8 using Boc-Lys (Ac)-AMC as substrate incubated for 60 mins by fluorimetric assay
T1 sequence (Q9BY41 whole entry): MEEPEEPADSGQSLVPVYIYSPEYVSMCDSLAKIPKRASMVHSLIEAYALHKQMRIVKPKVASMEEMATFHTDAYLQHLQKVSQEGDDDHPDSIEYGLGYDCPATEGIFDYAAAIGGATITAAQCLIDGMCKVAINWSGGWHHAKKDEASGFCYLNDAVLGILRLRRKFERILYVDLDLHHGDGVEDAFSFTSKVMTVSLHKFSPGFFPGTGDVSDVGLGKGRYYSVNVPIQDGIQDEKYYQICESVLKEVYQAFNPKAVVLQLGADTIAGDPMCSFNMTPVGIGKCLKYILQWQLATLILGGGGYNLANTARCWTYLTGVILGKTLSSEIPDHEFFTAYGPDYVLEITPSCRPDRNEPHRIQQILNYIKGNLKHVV

[1] = molecular target: T2, Protein deacetylase HDAC6 (Homo sapiens, UniProt Q9UBN7); experiment: Inhibition of human HDAC6 using Boc-Lys (Ac)-AMC as substrate incubated for 60 mins by fluorimetric assay
T2 sequence (Q9UBN7 whole entry): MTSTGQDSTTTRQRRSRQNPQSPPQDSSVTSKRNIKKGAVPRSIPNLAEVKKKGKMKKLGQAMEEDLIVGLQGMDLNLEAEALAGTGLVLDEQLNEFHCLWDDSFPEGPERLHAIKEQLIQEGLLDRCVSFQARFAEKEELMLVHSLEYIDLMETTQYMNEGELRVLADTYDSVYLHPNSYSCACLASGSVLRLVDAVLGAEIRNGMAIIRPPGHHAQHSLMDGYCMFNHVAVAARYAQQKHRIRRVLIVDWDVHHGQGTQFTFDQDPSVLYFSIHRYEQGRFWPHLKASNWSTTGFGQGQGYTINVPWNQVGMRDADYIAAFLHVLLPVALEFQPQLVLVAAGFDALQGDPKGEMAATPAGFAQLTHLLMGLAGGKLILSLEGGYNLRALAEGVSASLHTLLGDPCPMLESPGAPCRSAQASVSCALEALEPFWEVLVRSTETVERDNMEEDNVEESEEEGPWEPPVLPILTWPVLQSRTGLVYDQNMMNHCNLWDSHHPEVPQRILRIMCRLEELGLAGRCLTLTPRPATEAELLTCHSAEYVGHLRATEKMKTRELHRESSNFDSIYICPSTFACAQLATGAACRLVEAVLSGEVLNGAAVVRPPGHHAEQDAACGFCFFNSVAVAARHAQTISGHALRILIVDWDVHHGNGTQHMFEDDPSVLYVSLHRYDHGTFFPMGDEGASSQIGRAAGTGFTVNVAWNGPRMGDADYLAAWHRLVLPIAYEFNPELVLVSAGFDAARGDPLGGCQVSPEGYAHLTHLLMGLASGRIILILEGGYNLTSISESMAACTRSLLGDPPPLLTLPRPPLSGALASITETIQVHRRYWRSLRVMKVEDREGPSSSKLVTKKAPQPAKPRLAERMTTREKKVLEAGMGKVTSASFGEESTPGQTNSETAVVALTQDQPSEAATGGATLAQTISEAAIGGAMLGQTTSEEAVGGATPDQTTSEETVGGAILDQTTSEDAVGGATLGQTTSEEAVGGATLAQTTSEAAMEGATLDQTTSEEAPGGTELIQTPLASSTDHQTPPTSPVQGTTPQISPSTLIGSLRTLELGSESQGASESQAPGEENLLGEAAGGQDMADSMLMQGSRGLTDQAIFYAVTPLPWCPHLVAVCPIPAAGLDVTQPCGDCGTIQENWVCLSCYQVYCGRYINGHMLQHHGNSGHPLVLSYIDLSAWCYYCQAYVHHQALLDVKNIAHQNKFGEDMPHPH

Huh-7 = experiment: Antiproliferative activity against human HuH7 cells after 72 hrs by MTT assay; assay type: functional, cell-based; details: Huh-7, 72 h
Bel-7402 [2] = experiment: Induction of apoptosis in human Bel7402 cells assessed as decrease in Bcl-2 expression after 72 hrs by Western blot analysis; assay type: functional, cell-based
In short: (§1)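 Subconfluent Bel7402 cells (1.5 × 10^5/mL) exposed to vehicle or compound for 72 h, then lysed. Lysates (0.05 mg/lane) run on 12% SDS-PAGE, transferred to nitrocellulose, blocked in 5% nonfat milk. Probed for Bax, Bcl-2, cleaved caspase-3 and cleaved PARP, with HRP secondary and chemiluminescence. Levels normalized to β-actin; three separate assays, mean ± SD.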

[3] = Inhibition of PI3K/AKT/mTOR signaling in human Bel7402 cells assessed as reduction in AKT phosphorylation after 24 to 72 hrs by Western blot analysis; assay type: cell-based
In short: (§2)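 Bel7402 cells (1.5 × 10^5/mL) exposed to compound at 1.0 and 2.5 μM for 24 or 72 h. Lysates (0.05 mg/lane) separated on 12% SDS-PAGE and blotted to nitrocellulose. Probed for total Akt, phospho-Akt (Ser473), total mTOR and phospho-mTOR, HRP secondary, chemiluminescent detection. Quantified from three separate assays, mean ± SD.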

HepG2 = experiment: Antiproliferative activity against human HepG2 cells after 72 hrs by MTT assay; assay type: functional, cell-based; details: HepG2, 72 h
Bel-7402 [4] = experiment: Induction of apoptosis in human Bel7402 cells assessed as increase in cleaved caspase-3 level at 5 uM after 72 hrs by Western blot analysis; assay type: functional, cell-based; in short: as §1
Bel-7402 [5] = experiment: Induction of apoptosis in human Bel7402 cells assessed as annexin-V positive cells at 5 uM after 72 hrs by Annexin-V/PI staining based flow cytometry relative to control; assay type: functional
In short: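 Bel7402 cells (10 000) cultured overnight, then exposed to compound at 1.0 or 5.0 μM, or vehicle, for 72 h. Harvested, stained with annexin-V APC and 7-AAD for 15 min. Apoptotic percentage measured by flow cytometry (APC ex 633/em 660 nm; 7-AAD ex 488/em 647 nm). Three separate assays, mean ± SD.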

Homo sapiens = species: Homo sapiens; experiment: Selectivity ratio of IC50 for HDAC1 (unknown origin) to IC50 for human HDAC6
In short: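 Recombinant human HDAC1, 3, 6 and 8 (fluorimetric kit) incubated with compound over a range of concentrations and Boc-Lys(Ac)-AMC substrate at 37 °C for 60 min. Reaction quenched with lysine developer; after 30 min, fluorescence read at ex 355/em 460 nm. Inhibition taken relative to control and IC50 fitted; ratios built from these IC50s.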

Bel-7402 [6] = experiment: Induction of autophagy in human Bel7402 cells assessed as upregulation of LC3-2 level at 5 uM after 24 to 72 hrs by Western blot analysis; assay type: functional, cell-based
In short: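 Bel7402 cells (1.5 × 10^5/mL) exposed to compound at indicated doses, or vehicle, for 24 or 72 h. Lysates (0.05 mg/lane) separated on 12% SDS-PAGE, blotted to nitrocellulose, blocked in 5% milk. Probed with anti-LC3, anti-p62 and anti-beclin-1, HRP secondary, chemiluminescent detection. Levels quantified relative to β-actin; three separate assays, mean ± SD.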

Bel-7402 [7] = experiment: Effect on mTOR expression in human Bel7402 cells at 1 to 2.5 uM after 24 to 72 hrs by Western blot analysis; assay type: ADME, cell-based; details: bel-7402, 2.5 µM; in short: as §2

## COc1ccc(-c2nc(NCCCOc3ccc(/C=C/C(=O)NO)cc3OC)cc3c2[nH]c2ccccc23)cc1
Histone deacetylase 8
  IC50: > 1000 nM
[1]
  IC50: 13 nM
Huh-7
  IC50: 1100 nM
Bel-7402 [2]
  Activity: Dose-dependent effect
[3]
  inhibition: Dose-dependent effect
HepG2
  IC50: 1400 nM
Bel-7402 [4]
  Activity: Active
Bel-7402 [5]
  Activity: 73.8%
Homo sapiens
  Ratio IC50: 2
Bel-7402 [6]
  Activity: Active
Bel-7402 [7]
  Activity: Non-Toxic
